Source: ChEMBL document CHEMBL4673366, “Cyclic Phosphopantothenic Acid Prodrugs for Treatment of Pantothenate Kinase-Associated Neurodegeneration” (J Med Chem, 2020)
Values belong to the molecule of their own block, whether it stands above or below them. The source made the active and inactive calls. No cut-off for these calls is given here.

What was measured:
[1] = Effect on free coenzyme A level in C57BL6 mouse brain at 500 mg/kg, po administered as single dose measured after 6 hr UPLC quadrupole-time-of-flight mass spectrometry (Rvb =100%); type: functional
Method in brief: (§1)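 C57BL6 mice, three per time point, received one oral 500 mg/kg dose of isotopically labeled prodrug, and brains were taken at 0, 1, 6 and 24 h. Brains were homogenized in water (3 mL/g), protein was precipitated with MeOH, and dried supernatant was reconstituted in 10 mM ammonium acetate (pH ~5). Analysis was UPLC-QTOF MS in positive ESI, scoring labeled CoA (+6, +4 amu) as a share of free CoA.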

[2] = tested on: IMR-32; test: Increase in tubulin acetylation in human IMR-32 PANK2 knockdown cells at 50 uM for 48 hrs by Western blot analysis; type: functional
[3] = Effect on free coenzyme A level in C57BL6 mouse brain at 500 mg/kg, po administered as single dose measured after 24 hrs UPLC quadrupole-time-of-flight mass spectrometry (Rvb =100%); type: functional; method in brief: as §1
[4] = tested on: IMR-32; test: Decrease in lipid droplet content in human IMR-32 PANK2 knockdown cells at 10 uM for 48 hrs by Nile red staining based inverted microscopic analysis; type: functional
Method in brief: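 PANK2-knockout neuroblastoma cells were treated for 48 h, then fixed and stained with 100 ng/mL Nile Red. Cells were imaged on an inverted microscope at 60×, and lipid droplet content was quantified by plate fluorimetry. Data are mean ± sd of two biological replicates, each in duplicate; two-tailed paired Student's t-test.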

[5] = tested on: IMR-32; test: Increase in histone H3 acetylation in human IMR-32 PANK2 knockdown cells at 50 uM for 48 hrs by Western blot analysis; type: functional
[6] = Induction of Coenzyme A regeneration in human IMR-32 PANK2 knockdown cells at 50 uM for 24 hrs by HPLC analysis relative to control; type: functional
Method in brief: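 PANK2-knockout neuroblastoma cells were grown in MEM with 10% FBS and 1 µg/mL puromycin and seeded at 0.2×10⁶ cells/well. After 72 h, they were dosed at 50 µM in DMSO (final 0.1%) at 37 °C. Washed, frozen pellets were reconstituted in ammonium acetate (pH 5.1) with internal standard, and free CoA was measured by LC-MS/MS. Intracellular volume was taken as 2 µL/10⁶ cells; results are fold over vehicle-treated cells.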

[7] = Effect on free coenzyme A level in C57BL6 mouse brain at 500 mg/kg, po administered as single dose measured after 1 hr UPLC quadrupole-time-of-flight mass spectrometry (Rvb =100%); type: functional; method in brief: as §1
[8] = Increase in free coenzyme A level in C57BL6 mouse brain at 500 mg/kg, po administered as single dose measured after 24 hrs UPLC quadrupole-time-of-flight mass spectrometry (Rvb =0%); type: functional; method in brief: as §1
[9] = Increase in free coenzyme A level in C57BL6 mouse brain at 500 mg/kg, po administered as single dose measured after 6 hrs UPLC quadrupole-time-of-flight mass spectrometry (Rvb =0%); type: functional; method in brief: as §1
[10] = Increase in free coenzyme A level in C57BL6 mouse brain at 500 mg/kg, po administered as single dose measured after 1 hr UPLC quadrupole-time-of-flight mass spectrometry (Rvb =0%); type: functional; method in brief: as §1
[11] = Stability of compound in human plasma assessed as half life; type: ADME, cell-free
[12] = Apparent permeability in porcine brain endothelial cells; type: ADME, cell-based, Sus scrofa, Endothelial cell; details: pig
[13] = Stability of compound in human hepatocytes assessed as half life; type: ADME, cell-based, Hepatocyte
[14] = Stability of compound in human whole blood assessed as half life; type: ADME, tissue-based

Compound: COC(=O)CCNC(=O)[C@@H]1OP(=O)(OCOC(=O)C(C)(C)C)OCC1(C)C (mixture of isomers)
Activity [1]: 92% | Activity [2]: Active | Activity [3]: 85% | inhibition [4]: Active | Activity [5]: Active | fold change (FC) [6]: 180 | Activity [7]: 100%

Compound: CO[13C](=O)[13CH2][13CH2][15NH]C(=O)[C@@H]1OP(=O)(OCOC(=O)C(C)(C)C)OCC1(C)C (stereo partly drawn)
Activity [8]: 12.9% | Activity [9]: 2.7% | Activity [10]: 0%

Compound: CO[13C](=O)[13CH2][13CH2][15NH]C(=O)[C@@H]1OP(=[18O])(OCOC(=O)C(C)(C)C)OCC1(C)C (stereo partly drawn)
Activity [8]: 2.1% | Activity [9]: 5.3% | Activity [10]: 0%

Compound: CCc1cc(C(=O)OCO[P@@]2(=O)OCC(C)(C)[C@H](C(=O)NCCC(=O)OC)O2)n(C)n1
Papp [12]: 11.8 ×10⁻⁶ cm/s | half-life [13]: 18 min | half-life [14]: ≥ 58.2 min | fold change (FC) [6]: 14

Further lines, with some results ahead:

half-life [11]: < 9.6 min
Compound: COC(=O)CCNC(=O)[C@@H]1O[P@@](=O)(OCOC(=O)c2cncs2)OCC1(C)C (relative stereo)

Papp [12]: 5.1 ×10⁻⁶ cm/s | half-life [13]: 30 min | half-life [14]: > 60 min
Compound: COC(=O)CCNC(=O)[C@@H]1O[P@@](=O)(OCOC(=O)c2scnc2C)OCC1(C)C
fold change (FC) [6]: 40

half-life [11]: < 9.6 min
Compound: COC(=O)CCNC(=O)[C@@H]1O[P@](=O)(OCOC(=O)c2cncs2)OCC1(C)C (relative stereo)
